Laboratory results as given in article PMC11842817 (Nature Communications, 2025).
Several values for one entry are separate records, joined by “and”; a condition that tells them apart may be missing. Equal entries are not always repeated. Entries after “also recorded” stand apart in the source; their conditions may differ.

Legend:
SyoA [1] = molecular target: T1, SyoA (Amycolatopsis thermoflava, UniProt A0AAX7FLX8); assay: Substrate binding affinity; set-up: species or system Amycolatopsis thermoflava N1165; details: 50 mM potassium phosphate pH 7.4, n = 3, hyperbolic fit
T1 sequence (A0AAX7FLX8 1-412): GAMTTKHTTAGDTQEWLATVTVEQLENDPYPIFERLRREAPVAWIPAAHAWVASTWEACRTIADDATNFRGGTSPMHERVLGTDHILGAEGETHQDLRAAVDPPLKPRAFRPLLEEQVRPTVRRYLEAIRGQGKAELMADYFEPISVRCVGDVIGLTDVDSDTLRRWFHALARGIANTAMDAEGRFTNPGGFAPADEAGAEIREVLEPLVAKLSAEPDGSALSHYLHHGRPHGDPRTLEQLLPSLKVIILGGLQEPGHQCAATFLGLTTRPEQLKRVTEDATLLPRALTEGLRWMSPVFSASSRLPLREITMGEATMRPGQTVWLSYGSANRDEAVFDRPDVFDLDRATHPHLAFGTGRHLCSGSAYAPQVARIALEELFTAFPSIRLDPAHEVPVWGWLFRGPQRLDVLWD
Procedure, shortened: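 SyoA at about 2–8 µM in 50 mM potassium phosphate pH 7.4 titrated with test compound from 1, 10 or 100 mM DMSO stocks (at most 10 µL per stock). Difference spectra recorded from 300–600 nm until no further shift. Peak-to-trough ΔA taken at 390−419, 500−419 or 500−570 nm depending on ligand, then fitted to a hyperbolic equation for KD; triplicate titrations.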

[2] = test system: SyoA mutants (SyoAEE, SyoAQT, SyoAET); assay: In vitro H2O2-driven O-demethylation by I-helix mutants, HPLC; format: biochemical, Amycolatopsis thermoflava N1165; details: mutation of Gln252 and/or Glu253
Procedure, shortened: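 SyoA I-helix mutants expressed in E. coli BL21(DE3) and purified by Ni affinity only. Enzyme at 1 µM in 50 mM Tris pH 7.5 with 0.5–2 mM test compound, preincubated 2 min at 30 °C. Started with 10 mM H2O2 and run 60 min at 30 °C, then catalase-quenched; triplicate. Products quantified by C18 HPLC at 254 nm with internal standard and product calibration curves.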

[3] = test system: SyoA mutants (SyoAEE, SyoAQT, SyoAET); assay: UV-Vis substrate binding analysis of I-helix mutants; set-up: species or system Amycolatopsis thermoflava N1165
SyoA [4] = molecular target: T1, SyoA; assay: In vitro H2O2-driven; format: biochemical, Amycolatopsis thermoflava N1165; details: 1 µM SyoA; for total turnover number (TTN): 10 mM H2O2, 60 min; for concentration of demethylated aromatic product (mean of 3 replicates): 50 mM Tris pH 7.5, 10 mM H2O2, 0.5 mM syringol; for concentration of demethylated aromatic product (mean of 3 replicates) / concentration of demethylated aromatic product (individual replicates): 0.5 mM syringaldehyde or 2 mM 4-methylsyringol, 30 °C, 60 min; for concentration of demethylated aromatic product (individual replicates): 10 mM H2O2, 0.5 mM syringol
Procedure, shortened: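 SyoA expressed in E. coli BL21(DE3) and purified by Ni affinity then anion exchange. Enzyme at 1 µM in 50 mM Tris pH 7.5 with 0.5–2 mM test compound (from DMSO stock), preincubated 2 min at 30 °C. Started with 10 mM H2O2 and run 60 min at 30 °C, then quenched with catalase; triplicate. Products quantified by C18 HPLC (20–95% MeCN/0.1% TFA, 254 nm) against internal-standard calibration (20–500 µM), or by GC-MS after ethyl acetate extraction.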

SyoA [5] = molecular target: T1, SyoA; assay: UV-Vis spin-state shift / substrate binding analysis; set-up: species or system Amycolatopsis thermoflava N1165; details: ligand titrated until Soret band stopped shifting
Procedure, shortened: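 SyoA at about 3 µM in 50 mM Tris pH 7.5 received test compound in 1 µL aliquots from 100 mM DMSO stock. Spectra recorded from 600–250 nm until no further shift. Spin-state change read from the Soret band (417 nm) or the Q-bands (568 and 535 nm).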

SyoA/SyoB = assay: In vitro NADH/O2-driven; format: biochemical, Amycolatopsis thermoflava N1165; details: ~320 μM NADH; for O-demethylation by reconstituted SyoA/SyoB monooxygenase system: 1 μM SyoA, 1 μM SyoB, 1 mM substrate, 30 °C
Procedure, shortened: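 Reconstituted system of 1 µM SyoA, 1 µM His-tagged SyoB and 100 µg/mL catalase in oxygenated 50 mM Tris pH 7.5 at 30 °C. Background NADH (about 320 µM) oxidation recorded first. Started with 1 mM test compound from DMSO stock; A340 (ε 6.22 mM−1 cm−1) monitored about 10 min, then about 1 h at room temperature for full NADH use. No-P450 controls included. Products analysed by HPLC.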

[6] = test system: GcoA mutants (GcoAEE, GcoAQT, GcoAET); assay: In vitro H2O2-driven O-demethylation by I-helix mutants, HPLC; format: biochemical, Amycolatopsis thermoflava; details: mutation of Gln248 and/or Glu249, 20 mM H2O2
Procedure, shortened: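 GcoA mutants carried N-terminal His6-TEV tags, were expressed in E. coli BL21(DE3) and purified by Ni affinity. Reactions used 1 µM enzyme in 50 mM Tris pH 7.5 with 0.5–2 mM test compound, preincubated 2 min at 30 °C. Started with 20 mM H2O2 and run 60 min at 30 °C, then catalase-quenched; triplicate. Products quantified by C18 HPLC at 254 nm against calibration curves.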

[7] = test system: GcoA mutants (GcoAEE, GcoAQT, GcoAET); assay: UV-Vis substrate binding analysis of I-helix mutants; set-up: species or system Amycolatopsis thermoflava
[8] = test system: GcoA mutants (GcoAEE, GcoAQT, GcoAET) with GcoB; assay: In vitro NADH/O2-driven; format: biochemical, Amycolatopsis thermoflava
Procedure, shortened: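 GcoA mutants at 0.5 µM with 1 µM GcoB and 100 µg/mL catalase in oxygenated 50 mM Tris pH 7.5 at 30 °C. About 320 µM NADH added first to record background oxidation. Started with 1 mM test compound; A340 followed for about 10 min, then left about 1 h at room temperature. No-P450 controls included. Products analysed by C18 HPLC at 254 nm.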

Row | Structure (SMILES) | Kd (SyoA [1]) | total turnover number (TTN) (SyoA [4]) | concentration of demethylated aromatic product (mean of 3 replicates) (SyoA [4]) | O-demethylation by reconstituted SyoA/SyoB monooxygenase system (SyoA/SyoB) | concentration of demethylated aromatic product (individual replicates) (SyoA [4]) | also measured
1 | COc1cccc(OC)c1O [syringol] | 16 ± 1 µM | 142 | 142 ± 15 µM | did not O-demethylate; also recorded: no O-demethylation | – | hydrogen peroxide driven O-demethylation by mutants compared to wild type [2]: loss of peroxygenase activity; substrate binding to mutants (UV-Vis) [3]: not drastically impacted by the mutations; substrate consumed (SyoA [4]; over 60 min, 10 mM H2O2): ~ 65%; shift to the HS (high-spin) form using the Soret band (SyoA [5]): ~ 70%; NADH consumption in reaction containing SyoA, SyoB and substrate (SyoA/SyoB; monitored at 340 nm): NADH was consumed
2 | COc1cc(C=O)cc(O)c1O [3a, 5-hydroxyvanillin] | – | – | – | – | 332 µM and 314 µM and 279 µM | –
3 | COc1cccc(O)c1O [1b, 3-methoxycatechol] | – | – | – | – | 155 µM and 125 µM and 146 µM | –
4 | COc1ccccc1O [guaiacol] | – | – | – | – | – | hydrogen peroxide driven O-demethylation by mutants compared to wild type [6]: loss of peroxygenase activity; substrate binding to mutants (UV-Vis) [7]: not drastically impacted by the mutations; monooxygenase activity compared to wild type ([8]; GcoAEE): significant reduction in the monooxygenase activity; monooxygenase activity compared to wild type ([8]; GcoAET): significant reduction in the monooxygenase activity; monooxygenase activity compared to wild type ([8]; GcoAQT): complete loss in activity
5 | COc1cc(C=O)cc(OC)c1O [syringaldehyde] | 341 ± 25 µM | 308 | 308 ± 27 µM | did not O-demethylate; also recorded: no O-demethylation | – | –
6 | COc1cc(C)cc(O)c1O [2a, 3-methoxy-5-methylbenzene-1,2-diol] | – | – | – | – | 802 µM and 822 µM and 762 µM | –
